Laboratory results from ChEMBL document CHEMBL1132289, “Novel potent and selective central 5-HT3 receptor ligands provided with different intrinsic efficacy. 2. Molecular basis of the intrinsic efficacy of arylpiperazine derivatives at the central 5-HT3 receptors” (J Med Chem, 1999).

What was measured:
[1] = biological target: T1, Serotonin 3 (5-HT3) receptor (Rattus norvegicus, UniProt P35563+Q9JJ16); assay: Inhibition of [3H]granisetron binding to 5-hydroxytryptamine 3 receptor (5-HT 3 receptor) of rat cortex and hippocampus tissue; assay type: tissue-based
T1 sequence (P35563 whole entry): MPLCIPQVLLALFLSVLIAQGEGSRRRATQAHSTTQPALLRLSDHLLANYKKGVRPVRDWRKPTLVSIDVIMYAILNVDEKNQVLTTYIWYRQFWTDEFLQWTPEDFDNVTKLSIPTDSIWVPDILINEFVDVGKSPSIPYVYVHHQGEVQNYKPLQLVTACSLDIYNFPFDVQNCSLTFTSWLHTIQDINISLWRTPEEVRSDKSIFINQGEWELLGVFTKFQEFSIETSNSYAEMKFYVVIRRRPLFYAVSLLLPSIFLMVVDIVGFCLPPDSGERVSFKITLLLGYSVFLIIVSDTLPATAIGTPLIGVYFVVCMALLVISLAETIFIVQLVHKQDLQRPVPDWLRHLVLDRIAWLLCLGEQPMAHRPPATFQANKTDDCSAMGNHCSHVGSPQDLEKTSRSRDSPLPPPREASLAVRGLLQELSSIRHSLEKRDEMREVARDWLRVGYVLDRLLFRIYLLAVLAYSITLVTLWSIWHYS
T1 sequence (Q9JJ16 whole entry): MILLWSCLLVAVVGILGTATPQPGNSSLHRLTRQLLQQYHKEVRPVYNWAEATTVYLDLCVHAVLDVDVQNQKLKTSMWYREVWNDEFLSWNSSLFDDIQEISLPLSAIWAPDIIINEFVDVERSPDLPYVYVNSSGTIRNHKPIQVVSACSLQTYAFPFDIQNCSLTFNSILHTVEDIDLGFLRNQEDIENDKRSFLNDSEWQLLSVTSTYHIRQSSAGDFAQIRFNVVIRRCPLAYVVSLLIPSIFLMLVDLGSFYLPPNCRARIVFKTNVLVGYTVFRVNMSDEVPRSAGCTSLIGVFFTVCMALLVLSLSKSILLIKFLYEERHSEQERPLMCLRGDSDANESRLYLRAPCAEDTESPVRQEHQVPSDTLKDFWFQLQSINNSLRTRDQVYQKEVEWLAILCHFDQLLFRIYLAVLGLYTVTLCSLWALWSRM

NG108-15 [2] = assay: (§1) Quantitative effect on the [14C]guanidinium accumulation in NG 108-15 cells (mouse neuroblastoma and rat glioma hybrid cells); assay type: functional, cell-based; conditions: Murinae
In short: (§2)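 NG 108-15 cells grown 2 days, washed, then exposed 10 min at 37 °C to buffer containing 10 mM guanidinium, [14C]guanidinium, 10 μM substance P, and/or 1 μM 5-HT, with eight drug concentrations. Cells lysed in NaOH, then scintillation counting. EC50 for agonists, IC50 for antagonists. Triplicate per concentration.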

[3] = biological target: T2, Serotonin 3 (5-HT3) receptor (Rattus norvegicus) (UniProt P35563+Q9JJ16); assay: Intrinsic efficacy against 5-hydroxytryptamine 3 receptor; A means pure agonist; assay type: functional; conditions: filed as agonist
In short: (§3)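 Mouse neuroblastoma × rat glioma NG 108-15 cells grown 2 days in DMEM; washed, then incubated 10 min at 37 °C in guanidinium buffer B (135 mM NaCl, 10 mM guanidinium, pH 7.4) with […] [14C]guanidinium, 10 μM substance P, 1 μM 5-HT where indicated, eight drug concentrations; ice-cold choline wash, NaOH lysis, scintillation counting. Triplicates; EC50 (agonists/partial agonists) or IC50 (antagonists).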

[4] = biological target: T2, Serotonin 3 (5-HT3) receptor (Rattus norvegicus); assay: Intrinsic efficacy against 5-hydroxytryptamine 3 receptor; PA means partial agonist; assay type: functional; conditions: filed as partial agonist; in short: as §2
[5] = biological target: T3, 5-hydroxytryptamine receptor 1A (Rattus norvegicus, UniProt P19327); assay: Binding affinity against 5-hydroxytryptamine 1A receptor of rat hippocampus tissue.; assay type: tissue-based
T3 sequence (P19327 whole entry): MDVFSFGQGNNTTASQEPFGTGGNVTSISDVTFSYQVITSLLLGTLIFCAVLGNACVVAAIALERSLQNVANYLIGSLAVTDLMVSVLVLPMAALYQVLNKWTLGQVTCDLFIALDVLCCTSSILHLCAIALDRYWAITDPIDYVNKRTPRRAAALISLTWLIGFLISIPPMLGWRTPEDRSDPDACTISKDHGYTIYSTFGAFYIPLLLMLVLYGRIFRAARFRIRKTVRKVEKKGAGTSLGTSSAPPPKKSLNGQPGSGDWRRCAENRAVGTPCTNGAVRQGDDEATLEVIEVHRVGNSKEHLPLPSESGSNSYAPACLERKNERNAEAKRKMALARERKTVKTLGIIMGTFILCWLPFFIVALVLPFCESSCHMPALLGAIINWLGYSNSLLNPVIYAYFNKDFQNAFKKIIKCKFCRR
In short: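 Rat tissue homogenized in ice-cold 50 mM Tris HCl, resuspended in 50 mM Tris HCl pH 7.4. [3H]8-OH-DPAT 0.5 nM final, 4 mg tissue/sample, 0.5 mL incubation. Stopped by vacuum filtration through GF/B filters, scintillation counting. Mean ± SEM of three determinations.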

NG108-15 [6] = assay: as §1; assay type: functional, cell-based; conditions: Murinae; remark: listed apart in the source
[7] = biological target: T4, 5-hydroxytryptamine receptor 2C (Rattus norvegicus, UniProt P08909); assay: Binding affinity against 5-hydroxytryptamine 2C receptor of rat cortex; assay type: tissue-based
T4 sequence (P08909 whole entry): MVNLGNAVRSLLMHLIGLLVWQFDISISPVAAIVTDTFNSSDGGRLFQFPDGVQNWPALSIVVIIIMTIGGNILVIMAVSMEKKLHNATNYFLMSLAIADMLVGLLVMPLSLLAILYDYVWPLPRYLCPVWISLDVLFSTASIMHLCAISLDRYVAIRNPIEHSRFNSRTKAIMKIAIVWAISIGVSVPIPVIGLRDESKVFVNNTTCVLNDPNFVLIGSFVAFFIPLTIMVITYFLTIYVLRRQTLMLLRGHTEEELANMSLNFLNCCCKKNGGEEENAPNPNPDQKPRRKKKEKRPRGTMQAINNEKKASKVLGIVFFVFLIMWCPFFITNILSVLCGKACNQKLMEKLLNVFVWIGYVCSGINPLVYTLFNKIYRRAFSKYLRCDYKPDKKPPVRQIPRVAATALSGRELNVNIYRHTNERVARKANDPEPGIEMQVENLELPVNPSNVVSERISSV

[8] = biological target: T2, Serotonin 3 (5-HT3) receptor (Rattus norvegicus); assay: Intrinsic efficacy for rat 5-hydroxytryptamine 3 receptor; assay type: protein-complex assay; conditions: filed as antagonist
[9] = biological target: T5, 5-hydroxytryptamine receptor 2A (Rattus norvegicus, UniProt P14842); assay: Binding affinity against 5-hydroxytryptamine 2A receptor of rat pre-frontal cortex; assay type: tissue-based
T5 sequence (P14842 whole entry): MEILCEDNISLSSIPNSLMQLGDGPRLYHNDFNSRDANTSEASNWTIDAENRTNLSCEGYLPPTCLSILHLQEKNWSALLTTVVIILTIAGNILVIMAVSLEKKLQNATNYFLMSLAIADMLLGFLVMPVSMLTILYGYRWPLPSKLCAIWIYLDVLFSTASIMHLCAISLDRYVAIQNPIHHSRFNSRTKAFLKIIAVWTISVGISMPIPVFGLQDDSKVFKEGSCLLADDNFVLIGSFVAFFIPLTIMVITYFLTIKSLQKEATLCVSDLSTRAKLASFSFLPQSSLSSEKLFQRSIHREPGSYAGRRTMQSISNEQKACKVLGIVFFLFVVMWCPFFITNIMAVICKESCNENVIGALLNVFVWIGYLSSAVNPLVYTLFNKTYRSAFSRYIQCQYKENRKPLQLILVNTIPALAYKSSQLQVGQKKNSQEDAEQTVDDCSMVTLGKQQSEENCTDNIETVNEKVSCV
In short: (§4)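 Membranes incubated with [3H]ketanserin 0.5 nM final, 8 mg tissue/sample, 0.5 mL, 50 mM Tris HCl pH 7.7. Filtration through GF/B filters, then scintillation counting. […] Mean ± SEM of three determinations.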

[10] = biological target: T6, 5-hydroxytryptamine receptor 1B (Rattus norvegicus, UniProt P28564); assay: Binding affinity against 5-hydroxytryptamine 1B receptor of rat striatum; assay type: tissue-based
T6 sequence (P28564 whole entry): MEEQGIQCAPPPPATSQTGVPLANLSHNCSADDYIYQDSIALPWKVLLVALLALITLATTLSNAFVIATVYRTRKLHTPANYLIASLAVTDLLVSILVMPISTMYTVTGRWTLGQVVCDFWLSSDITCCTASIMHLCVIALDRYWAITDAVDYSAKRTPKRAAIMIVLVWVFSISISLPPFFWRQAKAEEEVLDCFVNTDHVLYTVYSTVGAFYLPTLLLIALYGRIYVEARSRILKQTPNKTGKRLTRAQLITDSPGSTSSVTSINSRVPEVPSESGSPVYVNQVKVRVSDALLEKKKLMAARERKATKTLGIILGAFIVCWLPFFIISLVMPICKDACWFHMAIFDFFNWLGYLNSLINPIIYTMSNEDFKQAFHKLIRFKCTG
In short: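 [3H]5-HT 2.3 nM final, 14 mg tissue/sample, 1.0 mL, in 50 mM Tris HCl pH 7.7 with 10 μM pargyline, 4 mM CaCl2 and 0.1% ascorbic acid. Filtration through GF/B filters, scintillation counting. […] Mean ± SEM of three determinations.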

[11] = biological target: Sodium-dependent serotonin transporter (Rattus norvegicus, UniProt P31652); assay: Binding affinity towards Serotonin transporter was determined in rat forebrain membrane; assay type: cell membranes
Chain of Sodium-dependent serotonin transporter (P31652 whole entry): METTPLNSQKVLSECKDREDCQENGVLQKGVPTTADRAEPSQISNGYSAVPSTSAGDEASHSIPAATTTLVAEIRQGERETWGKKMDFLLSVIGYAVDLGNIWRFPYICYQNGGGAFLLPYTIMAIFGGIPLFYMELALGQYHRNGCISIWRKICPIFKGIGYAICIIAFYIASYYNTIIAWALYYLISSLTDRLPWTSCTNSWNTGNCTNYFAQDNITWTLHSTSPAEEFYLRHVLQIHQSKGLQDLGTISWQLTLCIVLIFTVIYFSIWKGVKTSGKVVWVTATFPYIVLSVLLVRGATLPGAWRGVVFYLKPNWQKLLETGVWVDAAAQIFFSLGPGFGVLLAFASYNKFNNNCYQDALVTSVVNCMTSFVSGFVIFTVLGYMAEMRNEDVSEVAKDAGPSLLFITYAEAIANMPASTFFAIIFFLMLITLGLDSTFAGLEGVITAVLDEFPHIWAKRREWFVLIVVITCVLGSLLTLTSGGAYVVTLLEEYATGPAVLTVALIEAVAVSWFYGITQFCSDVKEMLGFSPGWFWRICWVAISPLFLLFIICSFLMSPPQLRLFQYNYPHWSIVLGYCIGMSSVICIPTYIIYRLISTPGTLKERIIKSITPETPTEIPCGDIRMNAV
In short: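 Membranes stored at -80 °C. [3H]paroxetine 0.1 nM final, 2 mg tissue/sample, 2.0 mL, in 50 mM Tris HCl pH 7.4 with 120 mM NaCl and 5 mM KCl. Filters presoaked in 0.5% poly(ethylenimine). Mean ± SEM of three determinations.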

[12] = biological target: T4, 5-hydroxytryptamine receptor 2C; assay: Binding affinity against 5-hydroxytryptamine 2C receptor of rat cortex.
[13] = biological target: T1, Serotonin 3 (5-HT3) receptor; assay: Inhibition of [3H]granisetron binding to 5-hydroxytryptamine 3 receptor of rat cortical membrane
[14] = biological target: T6, 5-hydroxytryptamine receptor 1B; assay: Binding affinity against 5-hydroxytryptamine 1B receptor of rat striatum.; assay type: tissue-based
[15] = biological target: T5, 5-hydroxytryptamine receptor 2A; assay: Binding affinity against 5-hydroxytryptamine 2A receptor of rat pre-frontal cortex.; in short: as §4
NG108-15 [16] = assay: Quantitative effect on the [14C]guanidinium accumulation in NG 108-15 cells.; assay type: functional, cell-based; conditions: Murinae; in short: as §3

SMILES: CN1CCN(c2nccc3c2ccc2ccccc23)CC1
- Ki [1]: 29 nM
- EC50 (NG108-15 [2]): 30 nM
- Intrinsic efficacy [3]: Agonist

SMILES: CCCN(CCC)C(=O)c1c(N2CCN(C)CC2)nc2cccc3c2c1-c1ccccc1-3
- Intrinsic efficacy [4]: Partial agonist
- Ki [1]: 3 nM

SMILES: CN1CCN(c2nc3ccccc3c(-c3ccccc3)c2COC(=O)c2ccccc2)CC1
- Ki [1]: 8.8 nM
- Ki [5]: 4100 nM
- IC50 (NG108-15 [6]): 9 nM
- Ki [7]: 31 nM
- Intrinsic efficacy [8]: Antagonist
- Ki [9]: > 10000 nM
- Ki [10]: 7600 nM
- Ki [11]: 1100 nM

SMILES: CN1CCN(c2nc3ccccc3c3c2CCCC3)CC1
- Intrinsic efficacy [4]: Partial agonist
- EC50 (NG108-15 [2]): 0.25 nM

SMILES: CN1CCN(c2cc(C34C[C@H]5C[C@@H](C3)C[C@@H](C4)C5)c3ccccc3n2)CC1
- Ki [1]: 80 nM
- IC50 (NG108-15 [6]): 80 nM
- Intrinsic efficacy [8]: Antagonist

SMILES: CN1CCN(c2nccc3c2CCc2ccccc2-3)CC1
- Ki [1]: 16 nM
- EC50 (NG108-15 [2]): 7 nM
- Intrinsic efficacy [3]: Agonist

SMILES: CN1CCN(c2nc3ccccc3c3c2CCc2sccc2-3)CC1
- Ki [12]: 420000 nM
- Ki [5]: 12000 nM
- IC50 (NG108-15 [6]): 62 nM
- Ki [13]: 5.7 nM
- Intrinsic efficacy [8]: Antagonist
- Ki [14]: 1500 nM
- Ki [15]: 3100 nM
- Ki [11]: 4600 nM

SMILES: CN1CCN(c2nc3ccccc3c3c2C(=O)c2ccccc2-3)CC1
- Ki [1]: 20 nM
- IC50 (NG108-15 [6]): 139 nM
- Intrinsic efficacy [8]: Antagonist

SMILES: c1ccc2nc(N3CCNCC3)ccc2c1
- Intrinsic efficacy [3]: Agonist

SMILES: CN1CCN(c2nc3c(c4c2CSc2ccccc2-4)CCCC3)CC1
- Ki [1]: 2700 nM

SMILES: CN1CCN(c2nc3c(c4c2CCc2ccccc2-4)CCCC3)CC1
- Ki [1]: 2300 nM

SMILES: NCCc1c[nH]c2ccc(O)cc12 [SEROTONIN]
- Intrinsic efficacy [3]: Agonist
- EC50 (NG108-15 [16]): 298 nM

SMILES: CN1CCN(c2nc3ccccc3c3ccccc23)CC1
- EC50 (NG108-15 [2]): 10 nM
- Intrinsic efficacy [3]: Agonist

SMILES: CN1CCN(c2ccnc3c2ccc2ccccc23)CC1
- Ki [1]: 490 nM

SMILES: CN1CCN(c2cc3c4c(cccc4n2)-c2ccccc2-3)CC1
- Intrinsic efficacy [4]: Partial agonist
- Ki [1]: 1.8 nM
- EC50 (NG108-15 [2]): 12 nM
- Ki [5]: 24000 nM
- Ki [7]: > 10000 nM
- Ki [9]: 13000 nM
- Ki [10]: 640 nM
- Ki [11]: 1600 nM

SMILES: CCCCOC(=O)c1c(N2CCN(C)CC2)nc2cccc3c2c1-c1ccccc1-3
- Ki [1]: 78 nM

SMILES: CN1CCN(c2nc3ccccc3c3c2CSc2ccccc2-3)CC1
- Ki [13]: 19 nM

SMILES: CN1C2CCCC1CC(NC(=O)c1nn(C)c3ccccc13)C2 (stereo not drawn)
- Intrinsic efficacy [8]: Antagonist

SMILES: CCOC(=O)c1c(N2CCN(C)CC2)nc2cccc3c2c1-c1ccccc1-3
- Ki [1]: 3.9 nM

SMILES: CN1CCN(c2nc3ccccc3c3c2ccc2ccccc23)CC1
- Ki [13]: 46 nM

SMILES: CN1CCN(c2nc3ccccc3c3c2CC2CCC3C2)CC1 (stereo not drawn)
- IC50 (NG108-15 [6]): 8 nM
- Intrinsic efficacy [8]: Antagonist

SMILES: CN1CCN(c2nc3ccccc3c3c2CCC2CCCCC32)CC1 (stereo not drawn)
- IC50 (NG108-15 [6]): 250 nM
- Ki [13]: 29 nM
- Intrinsic efficacy [8]: Antagonist

SMILES: c1ccc2c(c1)CCc1c(N3CCOCC3)nc3ccccc3c1-2
- Ki [13]: > 5300 nM

SMILES: c1ccc2c(c1)ccc1c(N3CCOCC3)nccc12
- Ki [1]: 4900 nM

SMILES: CN1CCN(c2nc3ccccc3c3c2CCc2ccccc2-3)CC1
- Ki [1]: 4.2 nM
- IC50 (NG108-15 [6]): 4.6 nM
- Intrinsic efficacy [8]: Antagonist
